The source made the active and inactive calls. No cut-off for these calls is given here.
Legend:
[1] = biological target: T1, Monoacylglycerol lipase ABHD6 (Mus musculus) (UniProt Q8R2Y0); experiment: Inhibition of ABHD6 in mouse brain membrane up to 30 uM preincubated for 25 mins followed by TAMRA-FP labeling addition and measured after 5 mins by competitive ABPP based analysis; format: cell membranes; conditions: dose microM <=30, time 30.0 min
T1 sequence (whole entry): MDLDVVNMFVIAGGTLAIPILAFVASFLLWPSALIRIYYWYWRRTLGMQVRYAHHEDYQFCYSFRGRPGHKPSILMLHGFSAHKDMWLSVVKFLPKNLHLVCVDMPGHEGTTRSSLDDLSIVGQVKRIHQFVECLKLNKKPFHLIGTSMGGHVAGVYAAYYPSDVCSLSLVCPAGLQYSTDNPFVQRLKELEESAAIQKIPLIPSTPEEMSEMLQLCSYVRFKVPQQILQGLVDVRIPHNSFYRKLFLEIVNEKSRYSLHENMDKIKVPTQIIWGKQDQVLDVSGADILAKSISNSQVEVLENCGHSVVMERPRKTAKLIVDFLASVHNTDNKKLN
Outline: (§1)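 Mouse brain membranes, 4 mg/mL in PBS, preincubated 25 min at 25 °C with compound at 10 µM or a range of concentrations. Labelled 5 min with TAMRA-FP at 125 nM final. Proteins resolved on 11% SDS-PAGE and scanned for fluorescence.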

MDA-MB-231 = experiment: Antiproliferative activity against human MDA-MB-231 cells as reduction in cell growth measured after 96 hrs by Celltiter-glo luminescent assay; format: functional, cell-based; conditions: MDA-MB-231, 96 h
Outline: (§2)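 Cell lines kept at 37 °C, 5% CO2; 5 × 10^2 cells per well, compound added the day after seeding at 200 to 0.02 µM. Viability read after 96 h by CellTiter-Glo luminescence. IC50 from logistic dose-response curves, in triplicate; error bars are SD.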

SK-OV-3 = experiment: Antiproliferative activity against human SKOV3 cells as reduction in cell growth measured after 96 hrs by Celltiter-glo luminescent assay; format: functional, cell-based; conditions: SK-OV-3, 96 h; outline: as §2
Caov-3 cell line = experiment: Antiproliferative activity against human CAOV3 cells as reduction in cell growth measured after 96 hrs by Celltiter-glo luminescent assay; format: functional, cell-based; conditions: Caov-3, 96 h; outline: as §2
Cannabinoid receptor 2 = Cannabinoid receptor 2 (Homo sapiens, UniProt P34972); experiment: Displacement of [3H]CP55940 from human CB2 receptor incubated for 90 mins by radioligand binding assay
Outline: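 Membranes expressing hCB1 or hCB2 in 50 mM Tris-HCl, 2.5 mM EDTA, 5 mM MgCl2, 0.5% BSA, pH 7.4, incubated with compound and 0.5 nM [3H]CP55,940 for 90 min at 30 °C. Nonspecific binding with 10 µM […]; filtered and counted. Screening at 10 µM; two experiments in triplicate.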

OVCAR-3 = experiment: Antiproliferative activity against human OVCAR3 cells as reduction in cell growth measured after 96 hrs by Celltiter-glo luminescent assay; format: functional, cell-based; conditions: OVCAR-3, 96 h; outline: as §2
Monoglyceride lipase = biological target: T2, Monoglyceride lipase (Homo sapiens, UniProt Q99685); experiment: Competitive inhibition of human recombinant MAGL using varying concentration of 4-nitrophenylacetate as substrate incubated for 30 mins by microplate reader assay
T2 sequence (Q99685 whole entry): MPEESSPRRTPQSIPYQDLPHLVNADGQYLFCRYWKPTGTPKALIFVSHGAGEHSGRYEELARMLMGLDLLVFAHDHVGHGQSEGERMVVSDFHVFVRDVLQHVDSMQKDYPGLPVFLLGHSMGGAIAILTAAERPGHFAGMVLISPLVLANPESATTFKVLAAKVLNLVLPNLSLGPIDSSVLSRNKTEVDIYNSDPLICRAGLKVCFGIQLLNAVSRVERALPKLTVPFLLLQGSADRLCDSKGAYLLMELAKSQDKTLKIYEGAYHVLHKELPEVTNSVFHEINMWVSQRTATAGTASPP
Outline: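 MAGL 11 ng/well; 4-nitrophenol absorbance recorded. Data fitted by the mixed-model inhibition fit to give Ki.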

HCT-116 = experiment: Antiproliferative activity against human HCT116 cells as reduction in cell growth measured after 96 hrs by Celltiter-glo luminescent assay; format: functional, cell-based; conditions: HCT-116, 96 h; outline: as §2
[2] = biological target: T3, Monoglyceride lipase (Mus musculus) (UniProt O35678); experiment: Inhibition of MAGL in mouse brain membrane preincubated for 25 mins followed by TAMRA-FP labeling addition and measured after 5 mins by competitive ABPP based analysis; format: cell membranes; conditions: time 30.0 min; outline: as §1
T3 sequence (whole entry): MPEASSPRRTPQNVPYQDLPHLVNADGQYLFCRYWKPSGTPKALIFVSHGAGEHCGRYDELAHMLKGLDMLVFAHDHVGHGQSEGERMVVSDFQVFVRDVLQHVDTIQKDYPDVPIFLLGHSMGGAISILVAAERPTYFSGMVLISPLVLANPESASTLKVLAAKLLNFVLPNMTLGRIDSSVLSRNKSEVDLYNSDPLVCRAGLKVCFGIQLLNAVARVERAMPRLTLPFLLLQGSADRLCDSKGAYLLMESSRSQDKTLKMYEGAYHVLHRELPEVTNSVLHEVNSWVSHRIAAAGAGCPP

[3] = biological target: T4, Fatty-acid amide hydrolase 1 (Homo sapiens) (UniProt O00519); experiment: Inhibition of FAAH in human U937 cells assessed as reduction in [3H]ethanolamine formation using [ethanolamine-1-3H]AEA as substrate at 10 uM incubated for 15 mins by liquid scintillation spectroscopy; format: cell-based; conditions: U-937
T4 sequence (whole entry): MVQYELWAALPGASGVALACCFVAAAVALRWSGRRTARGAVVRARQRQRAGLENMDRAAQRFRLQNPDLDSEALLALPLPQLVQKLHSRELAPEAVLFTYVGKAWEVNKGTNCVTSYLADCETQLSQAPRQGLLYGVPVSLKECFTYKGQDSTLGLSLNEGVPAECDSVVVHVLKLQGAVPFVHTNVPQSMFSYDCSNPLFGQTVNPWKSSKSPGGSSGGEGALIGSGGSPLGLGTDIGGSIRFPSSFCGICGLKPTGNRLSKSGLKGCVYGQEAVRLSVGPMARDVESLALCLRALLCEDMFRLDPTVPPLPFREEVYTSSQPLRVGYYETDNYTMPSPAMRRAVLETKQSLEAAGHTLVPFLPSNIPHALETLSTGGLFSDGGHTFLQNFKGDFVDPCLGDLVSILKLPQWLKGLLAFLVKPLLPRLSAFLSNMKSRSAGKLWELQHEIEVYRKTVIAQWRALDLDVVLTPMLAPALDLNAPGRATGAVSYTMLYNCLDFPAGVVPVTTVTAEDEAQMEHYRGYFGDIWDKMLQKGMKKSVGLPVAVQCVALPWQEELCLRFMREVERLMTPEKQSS
Outline: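 Intact U937 cells (1.0 × 10^6) in Tris-HCl 10 mM, EDTA 1 mM, 0.1% BSA, pH 8, given compound at 37 °C. Then 15 min at 37 °C with shaking. MAGL: 10 µM 2-OG plus 0.5 nM [3H]2-OG. FAAH: 1 µM AEA plus 2 nM [3H]AEA. Aqueous-phase tritium counted; three experiments in triplicate.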

Sequence of Cannabinoid receptor 2 (P34972 whole entry): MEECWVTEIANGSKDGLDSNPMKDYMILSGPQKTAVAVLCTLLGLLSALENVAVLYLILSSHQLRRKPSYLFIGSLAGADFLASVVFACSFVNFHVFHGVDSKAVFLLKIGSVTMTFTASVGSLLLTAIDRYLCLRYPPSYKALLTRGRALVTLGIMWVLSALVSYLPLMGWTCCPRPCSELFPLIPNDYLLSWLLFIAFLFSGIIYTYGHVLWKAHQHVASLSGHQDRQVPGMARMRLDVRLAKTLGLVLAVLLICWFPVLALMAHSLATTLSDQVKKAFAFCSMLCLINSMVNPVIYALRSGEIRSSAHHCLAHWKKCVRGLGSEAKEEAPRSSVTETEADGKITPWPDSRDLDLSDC

Structure (SMILES)	inhibition [1]	IC50 (MDA-MB-231)	IC50 (SK-OV-3)	IC50 (Caov-3 cell line)	IC50 (Cannabinoid receptor 2)	IC50 (OVCAR-3)	Ki (Monoglyceride lipase)	IC50 (HCT-116)	inhibition [2]	inhibition [3]
O=C(c1ccc(Sc2ccccc2)cc1)C1CCN(C(=O)c2cc(O)c(F)cc2F)CC1	inactive	63 µM	11 µM	42 µM	> 10 µM	> 100 µM	0.011 µM	15 µM	Dose-dependent effect	22%
O=C(c1ccc(Cc2ccccc2)cc1)C1CCN(C(=O)c2cc(O)c(F)cc2F)CC1	inactive	65 µM	12 µM	44 µM	> 10 µM	> 100 µM	0.03 µM	5.3 µM	Dose-dependent effect	21%
O=C(c1ccc(Cc2ccccc2)cc1)C1CCN(C(=O)c2cc(O)ccc2F)CC1	inactive	25 µM	8 µM	70 µM	> 10 µM	20.7 µM	0.037 µM	17 µM	Dose-dependent effect	< 10%
O=C(c1ccc(Sc2ccccc2)cc1)C1CCN(C(=O)c2cc(O)ccc2F)CC1	inactive	43 µM	4.6 µM	34 µM	> 10 µM	> 100 µM	0.027 µM	5.1 µM	Dose-dependent effect	< 10%
